≈ marks a conversion by molar mass, not a printed value.

The results in this text go back to ChEMBL document CHEMBL1127338, “Synthesis and antifungal activity of 1,3,2-benzodithiazole S-oxides” (J Med Chem, 1994).

The subject of data set [1] is Candida albicans. The data set is described as follows: Antifungal activity against Candida albicans 38247 strain. The data set is classed as functional. In a few lines:
(§1)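 MIC determined by microtiter broth dilution in yeast nitrogen base with 0.05% glucose. Inoculum came from an overnight plate culture, at a final 5×10^4 cfu/mL. Plates were incubated at 35 °C for 24-48 h. MIC was taken as the lowest drug concentration completely inhibiting visible growth. 10231, 442 and 579A are clinical isolates; 38247 is a nonclinical amphotericin-resistant strain.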

In data set [2] the test system is Candida albicans. The data set is described as follows: Antifungal activity against Candida albicans 579A strain. The data set is classed as functional. Put shortly: as §1
Data set [3] has as its system Candida albicans. The data set is described as follows: Antifungal activity against Candida albicans 10231 strain. The data set is classed as functional. In a few lines:
as §1

The test system of data set [4] is Candida albicans. The data set is described as follows: Antifungal activity against Candida albicans CCH442 strain. The data set is classed as functional. Put shortly:
as §1

Data set [5] deals with Rattus norvegicus. The data set is described as follows: % of the total radioactive dose of compound present in the 0-24 hour urine after a single 5 mg/kg dose administered intravenously in rats. The data set is classed as ADME, organism-based. On the set-up: dose 5 mg/kg, route intravenous. Conditions: in vivo, iv. Put shortly:
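14C-benzylic-labelled compound mixed with unlabelled material, given once iv at 5 mg/kg (~15 μCi per rat) as a 5 mg/mL solution in ethanol/propylene glycol/saline (20:35:45). Urine and feces collected daily for 3 days from two rats. Duplicate urine aliquots counted by liquid scintillation with quench correction. Fecal homogenates oxidized to 14CO2 before counting.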

The test system of data set [6] is Rattus norvegicus. The data set is described as follows: plasma concentration of total radio activity 30 minutes after intravenous administration in rats. In kind it is ADME, organism-based. Conditions: in vivo, 0.5 h. In a few lines:
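Rats given a single 5 mg/kg iv dose of 14C-labelled compound (~15 μCi each) in ethanol/propylene glycol/saline (20:35:45). At 30 min, one male and two female rats were anesthetized with CO2 and bled by cardiac puncture. Plasma was separated from heparinized blood by centrifugation at 4 °C for 15 min. Duplicate aliquots were counted by liquid scintillation with quench correction.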

What is called MIC is the lowest concentration found to suppress growth. A higher MIC goes with a less susceptible organism. `CCC(CC)N1Sc2ccccc2[S+]1[O-]` (stereo not drawn): the MIC with Candida albicans [1] worked out at 50 µg/mL (≈ 207 µM); in the data set on Candida albicans [2], 100 µg/mL (≈ 414 µM); in the data set with Candida albicans [3], 100 µg/mL (≈ 414 µM); in the data set with Candida albicans [4], 100 µg/mL (≈ 414 µM).

As to `[O-][S+](c1ccccc1)N(Cc1ccccc1)Sc1ccccc1` (stereo not drawn), the MIC was 50 µg/mL (≈ 147 µM) with Candida albicans [1], over 100 µg/mL with Candida albicans [2], over 100 µg/mL with Candida albicans [3] and over 100 µg/mL in the data set on Candida albicans [4].

For `[O-][S+]1c2ccccc2SN1Cc1c(F)cccc1F` (stereo not drawn), the MIC in the data set with Candida albicans [1] came to 1.56 µg/mL (≈ 5.25 µM); in the data set with Candida albicans [2], 0.78 µg/mL (≈ 2.62 µM); in the data set on Candida albicans [3], 0.78 µg/mL (≈ 2.62 µM); in the data set with Candida albicans [4], 1.56 µg/mL (≈ 5.25 µM).

In the case of `[O-][S+]1c2ccccc2SN1Cc1ccc(F)c(F)c1` (stereo not drawn), the minimal inhibitory concentration (MIC) against Candida albicans [1] worked out at 3.12 µg/mL (≈ 10.5 µM); against Candida albicans [2], 1.56 µg/mL (≈ 5.25 µM); in the data set on Candida albicans [3] it was 1.56 µg/mL (≈ 5.25 µM); with Candida albicans [4] it was 1.56 µg/mL (≈ 5.25 µM).

For the compound `[O-][S+]1c2ccc(F)cc2SN1Cc1ccccc1` (stereo not drawn), the MIC in the data set on Candida albicans [1] amounted to 1.56 µg/mL (≈ 5.58 µM); in the data set on Candida albicans [2], 0.78 µg/mL (≈ 2.79 µM); in the data set on Candida albicans [3] it was 0.78 µg/mL (≈ 2.79 µM); with Candida albicans [4] it was 0.78 µg/mL (≈ 2.79 µM).

On to `Cc1cccc2c1[S+]([O-])N(Cc1ccccc1)S2` (stereo not drawn), for which the MIC against Candida albicans [1] was 1.56 µg/mL (≈ 5.66 µM); in the data set with Candida albicans [2], 0.78 µg/mL (≈ 2.83 µM); in the data set on Candida albicans [3], 0.78 µg/mL (≈ 2.83 µM); against Candida albicans [4], 1.56 µg/mL (≈ 5.66 µM).

`CC(C)(C)CCN1Sc2ccccc2[S+]1[O-]` (stereo not drawn): the MIC was determined as 3.12 µg/mL (≈ 12.2 µM) in the data set with Candida albicans [2], 1.56 µg/mL (≈ 6.11 µM) with Candida albicans [3] and 1.56 µg/mL (≈ 6.11 µM) against Candida albicans [4].

With `Cc1ccc(C)c2c1SN(Cc1ccccc1)[S+]2[O-]` (stereo not drawn), the MIC with Candida albicans [1] is 25 µg/mL (≈ 86.4 µM); with Candida albicans [2] it was 3.12 µg/mL (≈ 10.8 µM); against Candida albicans [3] it was 1.56 µg/mL (≈ 5.39 µM); in the data set with Candida albicans [4], 3.12 µg/mL (≈ 10.8 µM).

In the case of `CCCCCCCCCCCCCCCCN1Sc2ccccc2[S+]1[O-]` (stereo not drawn), the MIC in the data set on Candida albicans [1], against Candida albicans [2], against Candida albicans [3] and in the data set with Candida albicans [4] was over 100 µg/mL in each case.

For the compound `CCCCCCCC/C=C/CCCCCCCCN1Sc2ccccc2[S+]1[O-]` (stereo not drawn), the MIC in the data set on Candida albicans [1] is over 100 µg/mL; in the data set with Candida albicans [2], 100 µg/mL (≈ 237 µM); against Candida albicans [3], 100 µg/mL (≈ 237 µM); in the data set on Candida albicans [4], over 100 µg/mL.

For `c1ccc(CN2Sc3ccccc3S2)cc1`, the MIC came out at 25 µg/mL (≈ 102 µM) with Candida albicans [1], 6.25 µg/mL (≈ 25.5 µM) against Candida albicans [2], 6.25 µg/mL (≈ 25.5 µM) in the data set on Candida albicans [3] and 12.5 µg/mL (≈ 50.9 µM) in the data set with Candida albicans [4].

For `[O-][S+]1c2ccccc2SN1Cc1ccccc1` (stereo not drawn), the Excretion in the data set with Rattus norvegicus [5] came to 88%. In the data set with Rattus norvegicus [6], the Plasma concentration stood at 4.6 ug equiv ml-1.

With `[O-][S+]1c2ccccc2SN1c1ccc2c(c1)OCO2` (stereo not drawn), the MIC with Candida albicans [1] was 25 µg/mL (≈ 85.8 µM); in the data set with Candida albicans [2] it was 25 µg/mL (≈ 85.8 µM); in the data set with Candida albicans [3], 12.5 µg/mL (≈ 42.9 µM); in the data set on Candida albicans [4] it was 25 µg/mL (≈ 85.8 µM).

Regarding `[O-][S+]1c2c(F)c(F)c(F)c(F)c2SN1Cc1ccccc1` (stereo not drawn), the MIC was 12.5 µg/mL (≈ 37.5 µM) with Candida albicans [1], 6.25 µg/mL (≈ 18.8 µM) in the data set with Candida albicans [2], 6.25 µg/mL (≈ 18.8 µM) against Candida albicans [3] and 12.5 µg/mL (≈ 37.5 µM) in the data set with Candida albicans [4].

As for `COCC(Cc1ccccc1)N1Sc2ccccc2[S+]1[O-]` (stereo not drawn), the MIC with Candida albicans [1], against Candida albicans [2], in the data set with Candida albicans [3] and with Candida albicans [4] was 3.12 µg/mL (≈ 9.77 µM) each time.

Turning to `CCCN1Sc2ccccc2S1`, the MIC against Candida albicans [1] was 25 µg/mL (≈ 127 µM); with Candida albicans [2] it was 3.12 µg/mL (≈ 15.8 µM); in the data set on Candida albicans [3] it was 3.12 µg/mL (≈ 15.8 µM); against Candida albicans [4], 12.5 µg/mL (≈ 63.3 µM).

For `[O-][S+]1c2c(F)c(F)c(N3CCOCC3)c(F)c2SN1Cc1ccccc1` (stereo not drawn), the MIC against Candida albicans [1] was 12.5 µg/mL (≈ 31.2 µM); with Candida albicans [2] it was 25 µg/mL (≈ 62.4 µM); with Candida albicans [3] it was 50 µg/mL (≈ 125 µM); against Candida albicans [4], 50 µg/mL (≈ 125 µM).

As to `c1ccc2c(c1)SN(C1CC1)S2`, the MIC is 50 µg/mL (≈ 256 µM) in the data set on Candida albicans [1], 25 µg/mL (≈ 128 µM) against Candida albicans [2], 25 µg/mL (≈ 128 µM) in the data set with Candida albicans [3] and 50 µg/mL (≈ 256 µM) in the data set with Candida albicans [4].

In the case of `CC(c1ccccc1)N1Sc2ccccc2[S+]1[O-]` (stereo not drawn), the MIC against Candida albicans [1] amounted to 3.12 µg/mL (≈ 11.3 µM); against Candida albicans [2] it was 1.56 µg/mL (≈ 5.66 µM); in the data set with Candida albicans [3] it was 1.56 µg/mL (≈ 5.66 µM); with Candida albicans [4] it was 1.56 µg/mL (≈ 5.66 µM).

Consider `[O-][S+]1c2ccccc2SN1C12CC3CC(CC(C3)C1)C2` (stereo not drawn), for which the MIC was determined as 50 µg/mL (≈ 164 µM) against Candida albicans [1], 12.5 µg/mL (≈ 40.9 µM) in the data set on Candida albicans [2], 6.25 µg/mL (≈ 20.5 µM) in the data set with Candida albicans [3] and 25 µg/mL (≈ 81.8 µM) against Candida albicans [4].

Regarding `[O-][S+]1c2ccccc2SN1C(c1ccccc1)c1ccccc1` (stereo not drawn), the MIC worked out at 25 µg/mL (≈ 74.1 µM) in the data set with Candida albicans [1], 6.25 µg/mL (≈ 18.5 µM) against Candida albicans [2], 25 µg/mL (≈ 74.1 µM) against Candida albicans [3] and 12.5 µg/mL (≈ 37 µM) in the data set with Candida albicans [4].

Turning to `COc1cc(CN2Sc3ccccc3[S+]2[O-])cc(OC)c1OC` (stereo not drawn), the MIC with Candida albicans [1] is 3.12 µg/mL (≈ 8.88 µM); against Candida albicans [2] it was 12.5 µg/mL (≈ 35.6 µM); against Candida albicans [3], 12.5 µg/mL (≈ 35.6 µM); with Candida albicans [4] it was 12.5 µg/mL (≈ 35.6 µM).

For `[O-][S+]1c2ccccc2SN1CC1CCCCC1` (stereo not drawn), the minimum inhibitory concentration (MIC) worked out at 3.12 µg/mL (≈ 11.7 µM) against Candida albicans [1], 1.56 µg/mL (≈ 5.83 µM) against Candida albicans [2], 1.56 µg/mL (≈ 5.83 µM) with Candida albicans [3] and 1.56 µg/mL (≈ 5.83 µM) against Candida albicans [4].

As for `[O-][S+]1c2ccccc2SN1Cc1ccc2ccccc2c1` (stereo not drawn), the MIC in the data set on Candida albicans [1] was determined as 12.5 µg/mL (≈ 40.1 µM); in the data set with Candida albicans [2], 3.12 µg/mL (≈ 10 µM); against Candida albicans [3] it was 3.12 µg/mL (≈ 10 µM); against Candida albicans [4], 6.25 µg/mL (≈ 20.1 µM).

Regarding `COc1ccc2c(c1)SN(Cc1ccccc1)[S+]2[O-]` (stereo not drawn), the MIC was 3.12 µg/mL (≈ 10.7 µM) in the data set on Candida albicans [1], 0.78 µg/mL (≈ 2.68 µM) against Candida albicans [2], 0.78 µg/mL (≈ 2.68 µM) in the data set with Candida albicans [3] and 0.78 µg/mL (≈ 2.68 µM) with Candida albicans [4].

Turning to `Cc1cccc2c1SN(Cc1ccccc1)[S+]2[O-]` (stereo not drawn), the MIC against Candida albicans [1] amounted to 25 µg/mL (≈ 90.8 µM); in the data set with Candida albicans [2], 12.5 µg/mL (≈ 45.4 µM); in the data set with Candida albicans [3] it was 12.5 µg/mL (≈ 45.4 µM); in the data set with Candida albicans [4], 25 µg/mL (≈ 90.8 µM).

`[O-][S+]1c2ccccc2SN1CCc1ccncc1` (stereo not drawn): the MIC in the data set on Candida albicans [1], against Candida albicans [2], in the data set on Candida albicans [3] and in the data set with Candida albicans [4] was 100 µg/mL (≈ 362 µM) each time.

In the case of `[O-][S+]1c2ccccc2SN1c1ccc(F)c(F)c1` (stereo not drawn), the minimum inhibitory concentration (MIC) in the data set with Candida albicans [1] was 25 µg/mL (≈ 88.2 µM); against Candida albicans [2] it was 100 µg/mL (≈ 353 µM); with Candida albicans [3], 25 µg/mL (≈ 88.2 µM); in the data set on Candida albicans [4], 25 µg/mL (≈ 88.2 µM).

Consider `C[C@@H]1[C@H](O)[C@@H](C)/C=C/C=C/C=C/C=C/C=C/C=C/C=C/[C@H](O[C@@H]2O[C@H](C)[C@@H](O)[C@H](N)[C@@H]2O)C[C@@H]2O[C@](O)(C[C@@H](O)C[C@@H](O)[C@H](O)CC[C@@H](O)C[C@@H](O)CC(=O)O[C@H]1C)C[C@H](O)[C@H]2C(=O)O` [AMPHOTERICIN B], for which the MIC in the data set with Candida albicans [1] is 25 µg/mL (≈ 27.1 µM); in the data set on Candida albicans [2], 1.56 µg/mL (≈ 1.69 µM); with Candida albicans [3], 1.56 µg/mL (≈ 1.69 µM); against Candida albicans [4] it was 0.78 µg/mL (≈ 0.844 µM).
